Measurements reported in ChEMBL document CHEMBL1221407, “Anthraquinone, cyclopentanone, and naphthoquinone derivatives from the sea fan-derived fungi Fusarium spp. PSU-F14 and PSU-F135” (J Nat Prod, 2010).
≈ marks a conversion by molar mass, not a printed value. Calls of active or inactive are those of the source. The rule behind the calls is not given here.

Experiments:
[1] = test system: Mycobacterium tuberculosis; experiment: Antimycobacterial activity against Mycobacterium tuberculosis H37Ra by green fluorescent protein-based fluorescent assay; assay type: functional
Vero = experiment: Cytotoxicity against african green monkey Vero cells; assay type: cell-based, Chlorocebus sabaeus
Outline: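 Vero cells (African green monkey kidney fibroblasts), noncancerous; run in triplicate by the method of Hunt and co-workers.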

Plasmodium falciparum = experiment: Antimalarial activity against multidrug-resistant Plasmodium falciparum K1 by microculture radioisotope technique; assay type: functional, organism-based
MCF7 = experiment: Cytotoxicity against human MCF7 cells; assay type: functional, cell-based
Outline: (§1)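 KB (oral human carcinoma) and MCF-7 (human breast cancer) cells; resazurin microplate assay.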

KB = experiment: Cytotoxicity against human KB cells; assay type: functional, cell-based; outline: as §1
Cryptococcus neoformans = experiment: Antimicrobial activity against Cryptococcus neoformans by colorimetric broth microdilution test; assay type: functional
Outline: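 Colorimetric broth microdilution run to CLSI M27-A2 (reference broth dilution method for yeasts) and Drummond and Waigh.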

Nannizzia gypsea = experiment: Antimicrobial activity against Microsporum gypseum by colorimetric broth microdilution test; assay type: functional
Outline: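 Colorimetric broth microdilution run to CLSI M38-A (broth dilution method for filamentous fungi) and Drummond and Waigh.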

[2] = Chlorocebus sabaeus, Vero, read-out: IC50
[3] = Plasmodium falciparum, K1, read-out: IC50
[4] = Homo sapiens, KB, read-out: IC50

| SMILES | MIC [1] | IC50 (Vero; [2]) [µM] | IC50 (Plasmodium falciparum; [3]) [µM] | IC50 (MCF7) [µM] | IC50 (KB; [4]) [µM] | MIC (Cryptococcus neoformans) [µM] | IC50 (Plasmodium falciparum) | MIC (Nannizzia gypsea) [µM] | IC50 (Vero; vero) | IC50 (KB; kb) |
| --- | --- | --- | --- | --- | --- | --- | --- | --- | --- | --- |
| COC1=CC(=O)c2c(O)c3c(c(O)c2C1=O)C[C@](C)(O)[C@H](O)[C@H]3O [BOSTRYCIN] | inactive | 4.2 | 9.8 | 2.7 | 0.9 |  |  |  |  |  |
| COc1cccc2c1C(=O)c1c(O)c3c(c(O)c1C2=O)C[C@@](O)(C(=O)CO)C[C@@H]3O[C@H]1C[C@H](N)[C@H](O)[C@H](C)O1 [DOXORUBICIN] |  |  |  | 2.18 | 0.33 |  |  |  |  |  |
| COC1=CC(=O)c2c(O)c3c(c(O)c2C1=O)CC(C)(O)OC3 (stereo not given) [FUSARUBIN] | inactive | 79 |  | 9.8 | 14 | > 200 | Not Active | > 200 |  |  |
| COc1cc(O)c2c(c1O)[C@@H](O)[C@@H](CC(C)=O)[C@@H](CO)C2=O [FUSARNAPHTHOQUINONE A] | inactive |  |  | 22 | 130 |  | Not Active |  | Not Active |  |
| COC1=CC(=O)c2c(cc3c(c2O)C[C@@H](O)[C@@](C)(O)C3)C1=O [NIGROSPORIN B] | 41 µM (≈ 12.5 µg/mL) | 29 | 13 | 5.4 | 88 |  |  |  |  |  |
| COc1cc(O)c2c(c1O)[C@H](O)[C@H]1C[C@](C)(O)[C@H](O)C[C@@H]1C2=O | inactive | 57 |  | 15 | 19 |  | Not Active |  |  |  |
| COC1=CC(=O)c2c(O)c3c(c(O)c2C1=O)C=C(C)OC3 [ANHYDROFUSARUBIN] | 87 µM (≈ 25.1 µg/mL) | 58 | 14 | 0.9 | 2 |  |  |  |  |  |
| COc1cc(O)c2c(c1O)[C@H](O)[C@H]1C[C@](C)(O)[C@H](O)[C@@H](O)[C@@H]1C2=O [9ALPHA-HYDROXYHALOROSELLINIA A] | 39 µM (≈ 13.3 µg/mL) | 54 | 25 | 6.2 | 49 |  |  |  |  |  |
| CO[C@@H]1CC(=O)c2c(O)c(C)c3cc(C)oc3c2[C@@H]1O [FUSARNAPHTHOQUINONE B] |  |  |  |  |  | > 200 |  | > 200 |  |  |
| C[C@H]1[C@@H](O)O[C@@H]2O[C@@]3(C)CC[C@H]4[C@H](C)CC[C@@H]1[C@@]24OO3 [ARTENIMOL] |  |  | 0.004 |  |  |  |  |  |  |  |
| COc1cc(O)c2c(c1O)C(=O)c1cc(C)ccc1C2=O [AUSTROCORTIRUBIN] | inactive |  |  | 6.3 |  |  | Not Active |  | Not Active | Not Active |
| Cc1c2ccncc2c(C)c2c1[nH]c1ccccc12 [ELLIPTECINE] |  | 4.47 |  |  | 1.1 |  |  |  |  |  |
| NNC(=O)c1ccncc1 [ISONIAZID] | 0.17 µM (≈ 0.0233 µg/mL) |  |  |  |  |  |  |  |  |  |
| COC1=CC(=O)c2c(O)c(C)c(CC(C)=O)c(O)c2C1=O [JAVANICIN] | inactive | 170 | 12 | 13 | 5.7 |  |  |  |  |  |
